Several values for one entry are separate records, joined by “and”; a condition that tells them apart may be missing. Equal values may be shown once. Read-outs that look alike come from different tables or passages of the source. Marks after values point to notes of the source that are not given here.
What was measured:
[1] = assay type: in vivo, human
Method in brief: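 Adult kidney or kidney-pancreas recipients on tacrolimus with mycophenolate and steroids, with or without induction. Whole-blood troughs were drawn before an oral dose: two per week in weeks 1–8 and two per month in months 3–6. Measurement was mostly by LC-MS. Doses were adjusted to center targets, generally 8–12 ng/mL (months 0–3) and 6–10 ng/mL (months 4–6). Dose-normalized trough = trough/daily dose (mg/kg). AA and non-AA were compared by Wilcoxon-Mann-Whitney.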

[2] = assay type: in vivo, human; remark: listed apart in the source
Method in brief: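 Log of trough (ng/mL) divided by total daily dose (mg/kg), from up to 24 troughs per patient over 6 months, fitted by general linear model. Time posttransplant (1–24) was categorical, with a covariance structure for repeated measures. Clinical factors were retained at backward-selection F-test p<0.15. Variants were tested one at a time (additive model, Toeplitz covariance), adjusted for center and retained factors. Significance was set at FDR 20%, effective m=2110.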

[3] = assay type: in vivo, human; remark: listed apart in the source
Method in brief: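 Uses the first log-transformed dose-normalized trough, taken within 4 days posttransplant. Variants and clinical factors were analysed by multiple linear regression with stepwise variable selection. Effect estimates and standard errors were taken from the final model. Age was mean-centered at 50.2 years. Center p-value is from the overall F-test.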

CYP3A5 = conditions: cited from earlier work
[4] = cited from earlier work
[5] = CYP3A5*3/*3 compared to *1/*1 or *1/*3; cited from earlier work
[6] = African American (n=144), over the first 6 months
[7] = nonAfrican American (n=551), over the first 6 months

Median trough ([1]; AAs, remained despite 60% higher doses (Figure 1)): < 8 ng/mL | Trough concentration, median (interquartile range) [1, 6]: 6.2 (4.4–8.4) ^d ng/mL | Trough dose-normalized, median (interquartile range) [1, 6]: 68.3 (46.1–103.6) ^d ng/ml per mg/kg/day | Subjects with first trough <8 ng/mL ([1]; African Americans): 96.6% | First trough concentration (week one posttransplant), median (interquartile range) ([1]; African Americans, daily dose 4.0 (4.0–5.0) mg/day): 2.1 (1.2–3.5) ng/mL | Dose-normalized trough, median (interquartile range) ([1]; CYP3A5*1/*1 genotype): 54.3(37.9–80.3) ng/mL per mg/kg | Trough concentration, median (interquartile range) ([1]; CYP3A5 *1/*1 genotype (rs776746)): 5.8(4.1–7.9) ng/mL | Dose-normalized trough, median (interquartile range) ([1]; CYP3A5 *1/*3 genotype): 77.8(53.1–114.6) ng/mL per mg/kg | Trough concentration, median (interquartile range) ([1]; CYP3A5 *1/*3 genotype (rs776746)): 7.1(5.1–9.3) ng/mL | Dose-normalized trough, median (interquartile range) ([1]; CYP3A5 *3/*3 genotype): 141.1(91.7–214.5) ng/mL per mg/kg | Trough concentration, median (interquartile range) ([1]; CYP3A5 *3/*3 genotype (rs776746)): 8.4(6.5–10.5) ng/mL | Trough dose-normalized, median (interquartile range) ([1]; all subjects (n=695), over the first 6 months): 116.5 (70.7–186.3) ng/ml per mg/kg/day | Trough concentration, median (interquartile range) ([1]; all subjects (n=695), over the first 6 months, whole blood, oral dosing): 7.9 (5.9–10.1) ng/mL | Trough concentration, median (interquartile range) ([1]; center 1, 6 month study period): 9.5 (8.0–11.4) ng/mL | Trough concentration, median (interquartile range) ([1]; center 2, 6 month study period): 10.5 (7.4–13.0) ng/mL | Trough concentration, median (interquartile range) ([1]; center 3, 6 month study period): 7.9 (6.1–10.1) ng/mL | Trough concentration, median (interquartile range) ([1]; center 4, 6 month study period): 9.7 (7.5–12.2) ng/mL | Trough concentration, median (interquartile range) ([1]; center 5, 6 month study period): 8.9 (7.1–10.6) ng/mL | Trough concentration, median (interquartile range) ([1]; center 6, 6 month study period): 9.1 (7.0–11.3) ng/mL | Trough concentration, median (interquartile range) ([1]; center 7, 6 month study period): 6.6 (4.7–8.7) ng/mL | First trough concentration ([1]; measured within 4 days after transplantation, in most subjects): < 5 ng/mL | Troughs achieved ([1]; non-AA group, quickly achieved (Figure 1)): > 8 ng/mL | Subjects with first trough <8 ng/mL ([1]; non-African Americans): 73.9% | Trough concentration, median (interquartile range) [1, 7]: 8.3 (6.4–10.4) ng/mL | Trough dose-normalized, median (interquartile range) [1, 7]: 131.4 (83.0–201.8) ng/ml per mg/kg/day | Median trough lower in AA than in non-AA recipients ([1]; over the 6 month study period, AAs on 60% higher median daily dose): 2.1 ng/mL | Reduction in log transformed dose-normalized trough ([2]; AA race relative to non-AAs): 0.04 | Increase in dose-normalized trough ([2]; CYP3A4 (rs7801671, rs12114000, rs2687117), CYP3A7 (rs2687080, rs776740), CYP3A5 (rs10264272) variants, adjusted for rs776746): 20–32% | Increase in log transformed dose-normalized troughs ([2]; calcium channel blocker (CCB) use): 0.03 | Increase in log transformed dose-normalized troughs ([2]; diabetes): 0.12 | Increase in log transformed dose-normalized troughs ([2]; male gender): 0.17 | Reduction in log transformed dose-normalized troughs ([2]; one A allele (CYP3A5*1, rs776746)): 36% | Effect on log transformed dose-normalized troughs (estimate ± SE) ([2]; one A allele (CYP3A5*1, rs776746), adjusted for clinical factors): −0.44±0.03 | Increase in log transformed dose-normalized troughs ([2]; one allele of CYP3A4 (rs7801671, rs12114000, rs2687117), CYP3A7 (rs2687080, rs776740), CYP3A5 (rs10264272) variants, adjusted for rs776746): 0.18–0.28 | Reduction in log transformed dose-normalized troughs ([2]; two A alleles (CYP3A5*1, rs776746)): 59% | Effect on log transformed dose-normalized first trough (Estimate ± SE) ([3]; African American subjects only, Diabetes): 0.45 ± 0.12 | Effect on log transformed dose-normalized first trough (Estimate ± SE) ([3]; African American subjects only, rs776746 (CYP3A5)): −0.25 ± 0.08 | Effect on log transformed dose-normalized first trough (Estimate ± SE) ([3]; African American subjects only, rs2072374 (CNAP1)): −0.45 ± 0.17 | Effect on log transformed dose-normalized first trough (Estimate ± SE) ([3]; African American subjects only, rs2239393 (COMT)): −0.19 ± 0.08 | Effect on log transformed dose-normalized first trough (Estimate ± SE) ([3]; African American subjects only, rs2280789 (CCL5)): 0.23 ± 0.10 | Effect on log transformed dose-normalized first trough (Estimate ± SE) ([3]; African American subjects only, rs2288648 (FASTK)): −0.41 ± 0.17 | Effect on log transformed dose-normalized first trough (Estimate ± SE) ([3]; African American subjects only, rs3136228 (MSH6)): −0.20 ± 0.08 | Effect on log transformed dose-normalized first trough (Estimate ± SE) ([3]; African American subjects only, rs12114000 (CYP3A4)): 0.38 ± 0.11 | Effect on log transformed dose-normalized first trough (Estimate ± SE) ([3]; Non-African American subjects only, Age in years, mean-centered at 50.2 years): 0.010 ± 0.002 | Effect on log transformed dose-normalized first trough (Estimate ± SE) ([3]; Non-African American subjects only, Diabetes): 0.21 ± 0.06 | Effect on log transformed dose-normalized first trough (Estimate ± SE) ([3]; Non-African American subjects only, rs4926 (SERPING1)): −0.12 ± 0.04 | Effect on log transformed dose-normalized first trough (Estimate ± SE) ([3]; Non-African American subjects only, rs17567 (EPS15)): 0.12 ± 0.05 | Effect on log transformed dose-normalized first trough (Estimate ± SE) ([3]; Non-African American subjects only, rs776746 (CYP3A5)): −0.31 ± 0.07 | Effect on log transformed dose-normalized first trough (Estimate ± SE) ([3]; Non-African American subjects only, rs1800822 (FMO3)): 0.20 ± 0.09 | Effect on log transformed dose-normalized first trough (Estimate ± SE) ([3]; Non-African American subjects only, rs2239393 (COMT)): −0.07 ± 0.04 | Effect on log transformed dose-normalized first trough (Estimate ± SE) ([3]; Non-African American subjects only, rs2608555 (GAN)): 0.17 ± 0.04 | Effect on log transformed dose-normalized first trough (Estimate ± SE) ([3]; Non-African American subjects only, rs3135506 (APOA5)): −0.23 ± 0.08 | Effect on log transformed dose-normalized first trough (Estimate ± SE) ([3]; Non-African American subjects only, rs3734354 (SIM1)): 0.20 ± 0.06 | Effect on log transformed dose-normalized first trough (Estimate ± SE) ([3]; all subjects model, Age in years, mean-centered at 50.2 years): 0.008 ± 0.002 | Effect on log transformed dose-normalized first trough (Estimate ± SE) ([3]; all subjects model, Diabetes): 0.23 ± 0.05 | Effect on log transformed dose-normalized first trough (Estimate ± SE) ([3]; all subjects model, rs3448 (GPX1)): 0.07 ± 0.04 | Effect on log transformed dose-normalized first trough (Estimate ± SE) ([3]; all subjects model, rs4926 (SERPING1)): −0.09 ± 0.04 | Effect on log transformed dose-normalized first trough (Estimate ± SE) ([3]; all subjects model, rs13321 (TNC)): 0.06 ± 0.04 | Effect on log transformed dose-normalized first trough (Estimate ± SE) ([3]; all subjects model, rs17567 (EPS15)): 0.10 ± 0.04 | Effect on log transformed dose-normalized first trough (Estimate ± SE) ([3]; all subjects model, rs776746 (CYP3A5)): −0.33 ± 0.05 | Effect on log transformed dose-normalized first trough (Estimate ± SE) ([3]; all subjects model, rs2072374 (CNAP1)): −0.08 ± 0.04 | Effect on log transformed dose-normalized first trough (Estimate ± SE) ([3]; all subjects model, rs2239393 (COMT)): −0.28 ± 0.08 | Effect on log transformed dose-normalized first trough (Estimate ± SE) ([3]; all subjects model, rs2608555 (GAN)): 0.15 ± 0.04 | Effect on log transformed dose-normalized first trough (Estimate ± SE) ([3]; all subjects model, rs2687117 (CYP3A4)): 0.26 ± 0.08 | Effect on log transformed dose-normalized first trough (Estimate ± SE) ([3]; all subjects model, rs3135506 (APOA5)): −0.23 ± 0.07 | Effect on log transformed dose-normalized first trough (Estimate ± SE) ([3]; all subjects model, rs3734354 (SIM1)): 0.19 ± 0.06 | Effect on log transformed dose-normalized first trough (Estimate ± SE) ([3]; all subjects model, rs4646312 (COMT)): 0.22 ± 0.08
Structure (SMILES): C=CC[C@@H]1/C=C(\C)C[C@H](C)C[C@H](OC)[C@H]2O[C@@](O)(C(=O)C(=O)N3CCCC[C@H]3C(=O)O[C@H](/C(C)=C/[C@@H]3CC[C@@H](O)[C@H](OC)C3)[C@H](C)[C@@H](O)CC1=O)[C@H](C)C[C@@H]2OC [tacrolimus, Tacrolimus]
First trough concentration (week one posttransplant), median (interquartile range) ([1]; non-African Americans, daily dose 4.0 [4.0–6.0] mg/day): 5.0 [3.1–8.2] ng/mL and 5.0 (3.1–8.2) ng/mL | Fraction metabolized through CYP3A5 (CYP3A5; hepatic enzymes from CYP3A5*1 allele carriers): 60% | Intrinsic tacrolimus clearance of CYP3A5 enzyme relative to CYP3A4 (CYP3A5; in vitro): twice | Subjects achieving the trough target ([4]; control group): 29.1% | Subjects achieving the trough target ([4]; genotype adapted dosing): 43.2% | Intersubject pharmacokinetic variability in area under the curve, higher [5]: 41.1%
